Laboratory results reported in ChEMBL document CHEMBL1145973 (J Med Chem, 2003).

Legend:
Mu-type opioid receptor [1] = target: T1, Mu-type opioid receptor (Homo sapiens, UniProt P35372); test: Efficacy for Opioid receptor mu 1-mediated [35S]GTP-gamma-S incorporation into CHO membrane preparations; assay type: functional
[2] = target: Kappa-type opioid receptor (Cavia porcellus, UniProt P41144); test: Displacement of 3H-U-69,593 from Opioid receptor kappa 1 in guinea pig cerebellum preparation; assay type: tissue-based
[3] = target: Delta-type opioid receptor (Homo sapiens, UniProt P41143); test: Displacement of [3H]diprenorphine from human Opioid receptor delta 1 epressing HEK293 cells; assay type: cell-based
Summary of the method: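 Human DOR-1 stably transfected into HEK-293 cells; competition binding against 3H-diprenorphine. Mean ± SD of duplicate measurements.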

Mu-type opioid receptor [4] = target: T1, Mu-type opioid receptor; test: Displacement of [3H]DAMGO from human Opioid receptor mu 1 expressing CHO cells; assay type: cell-based
[5] = target: Opioid receptors; mu & delta (Homo sapiens) (UniProt P41143+P35372); test: Relative affinity for delta and mu opioid receptors; assay type: protein assay
[6] = target: Opioid receptors; mu & kappa (Homo sapiens) (UniProt P41145+P35372); test: Relative affinity for kappa 1 and mu opioid receptors; assay type: protein assay
Summary of the method: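 Ratio of Ki at KOR, from 3H-U-69,593 competition in guinea pig cerebellum, to Ki at MOR, from 3H-DAMGO competition on hMOR-1 in CHO cells.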

Mu-type opioid receptor [7] = target: T1, Mu-type opioid receptor; test: Specific binding of GTP-gamma -35S to G proteins in CHO membrane preparation stably transfected with human Opioid receptor mu 1 in the presence of GDP and 10 uM compound; assay type: cell membranes
Summary of the method: (§1)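 Human MOR-1 stably transfected into CHO cells; membrane preparations incubated with GDP and test compound at 10 µM. Specific [35S]GTP-γ-S binding to G proteins is expressed as a percentage of DAMGO-induced specific binding. Mean ± SD of quadruplicate measurements.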

Mu-type opioid receptor [8] = target: T1, Mu-type opioid receptor; test: Compound tested at 10 uM for the ability to induce Opioid receptor mu 1-mediated binding of [35S]GTP-gamma-S to G proteins in CHO membrane preparations; assay type: functional, cell membranes; summary of the method: as §1

Chain of Opioid receptors; mu & kappa (Homo sapiens) (P35372 whole entry, looked up): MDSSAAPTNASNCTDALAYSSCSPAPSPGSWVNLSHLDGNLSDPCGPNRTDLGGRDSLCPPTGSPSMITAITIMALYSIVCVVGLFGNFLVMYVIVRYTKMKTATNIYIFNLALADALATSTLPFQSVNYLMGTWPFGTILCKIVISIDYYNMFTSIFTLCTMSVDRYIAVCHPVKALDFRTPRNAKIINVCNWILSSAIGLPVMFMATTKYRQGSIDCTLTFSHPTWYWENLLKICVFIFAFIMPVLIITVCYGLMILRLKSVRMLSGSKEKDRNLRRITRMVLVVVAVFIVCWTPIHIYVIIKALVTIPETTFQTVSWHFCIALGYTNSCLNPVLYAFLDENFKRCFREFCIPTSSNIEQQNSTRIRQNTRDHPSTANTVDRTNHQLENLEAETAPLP
Chain of Opioid receptors; mu & kappa (Homo sapiens) (P41145 whole entry, looked up): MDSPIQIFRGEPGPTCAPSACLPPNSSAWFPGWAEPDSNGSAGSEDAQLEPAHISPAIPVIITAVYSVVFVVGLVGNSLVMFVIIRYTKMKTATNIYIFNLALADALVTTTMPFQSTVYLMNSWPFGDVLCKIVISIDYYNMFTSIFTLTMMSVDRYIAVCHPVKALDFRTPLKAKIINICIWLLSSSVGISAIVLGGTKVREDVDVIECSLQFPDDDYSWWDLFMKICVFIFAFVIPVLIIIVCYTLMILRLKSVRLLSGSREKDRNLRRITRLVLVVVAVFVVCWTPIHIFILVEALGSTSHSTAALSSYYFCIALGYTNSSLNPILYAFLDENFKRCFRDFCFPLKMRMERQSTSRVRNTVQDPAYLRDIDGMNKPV
Chain of Opioid receptors; mu & delta (Homo sapiens) (P35372 whole entry, looked up): as the sequence (P35372 whole entry, looked up) above
Chain of Opioid receptors; mu & delta (Homo sapiens) (P41143 whole entry, looked up): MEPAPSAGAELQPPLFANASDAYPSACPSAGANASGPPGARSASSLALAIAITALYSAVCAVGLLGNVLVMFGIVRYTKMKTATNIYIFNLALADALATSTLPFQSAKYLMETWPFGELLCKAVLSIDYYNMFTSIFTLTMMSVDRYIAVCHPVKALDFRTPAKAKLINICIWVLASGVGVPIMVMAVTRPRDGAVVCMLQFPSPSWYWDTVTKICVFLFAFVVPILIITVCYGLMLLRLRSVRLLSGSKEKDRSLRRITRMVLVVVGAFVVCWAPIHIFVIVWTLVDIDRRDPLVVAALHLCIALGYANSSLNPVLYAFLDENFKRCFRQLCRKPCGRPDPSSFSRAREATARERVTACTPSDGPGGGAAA
T1 sequence (P35372 whole entry): as the sequence (P35372 whole entry, looked up) above
Chain of Kappa-type opioid receptor (P41144 whole entry): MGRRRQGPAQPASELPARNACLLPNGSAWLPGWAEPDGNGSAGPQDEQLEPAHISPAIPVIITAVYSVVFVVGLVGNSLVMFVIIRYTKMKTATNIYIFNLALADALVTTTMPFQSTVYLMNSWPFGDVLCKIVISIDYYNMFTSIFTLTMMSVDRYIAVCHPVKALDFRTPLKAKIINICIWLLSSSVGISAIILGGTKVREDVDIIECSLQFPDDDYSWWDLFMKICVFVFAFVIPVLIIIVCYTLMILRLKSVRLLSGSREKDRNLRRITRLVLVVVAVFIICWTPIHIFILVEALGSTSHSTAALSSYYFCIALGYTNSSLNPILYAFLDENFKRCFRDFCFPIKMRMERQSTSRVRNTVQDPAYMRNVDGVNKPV
Chain of Delta-type opioid receptor (P41143 whole entry): as the sequence (P41143 whole entry, looked up) above

SMILES	GTP-gamma35S bound (Mu-type opioid receptor [1]) [%]	Ki [2] [nM]	Ki [3] [nM]	Ki (Mu-type opioid receptor [4]) [nM]	Ratio [5]	Ratio [6]	GTP-gamma35S bound (Mu-type opioid receptor [7]) [%]	EC50 (Mu-type opioid receptor [8]) [nM]	Ki ([3]; hek293) [nM]	Ki (Mu-type opioid receptor [4]; cho) [nM]
Cc1cc(O)cc(C)c1C[C@H](N)[C@@H](O)C/C=C/[C@@H](O)[C@H](Cc1ccccc1)C(=O)NCCc1ccccc1	52	60	119	0.64	190	94				
NC(=O)[C@H](Cc1ccccc1)NC(=O)[C@H](Cc1ccccc1)NC(=O)[C@H]1CCCN1C(=O)[C@@H](N)Cc1ccccc1	100				[…]	[…]				
Cc1cc(O)cc(C)c1C[C@H](N)[C@H](O)C/C=C/[C@@H](O)[C@@H](Cc1ccccc1)C(=O)N[C@@H](Cc1ccccc1)C(N)=O	43	25	85	1.6	53	16				
Cc1cc(O)cc(C)c1C[C@H](N)[C@@H](O)C/C=C/[C@H](O)[C@@H](Cc1ccccc1)C(=O)O[C@H](CO)Cc1ccccc1		85	17	0.44	39	190	62			
Cc1cc(O)cc(C)c1C[C@H](N)[C@H](O)C/C=C/[C@H](O)[C@@H](Cc1ccccc1)C(=O)NCCc1ccccc1	49	51	123	0.24	510	210		49		
Cc1cc(O)cc(C)c1C[C@H](N)[C@@H](O)C/C=C/[C@@H](O)[C@@H](Cc1ccccc1)C(=O)NCCc1ccccc1	48	64	26	0.37	70	170				
Cc1cc(O)cc(C)c1C[C@H](N)[C@@H](O)C/C=C/[C@H](O)[C@@H](Cc1ccccc1)C(=O)O[C@@H](Cc1ccccc1)C(N)=O	47	126	21		46	280				
Cc1cc(O)cc(C)c1C[C@H](N)[C@H](O)C/C=C/[C@H](O)[C@@H](Cc1ccccc1)C(=O)N[C@@H](Cc1ccccc1)C(N)=O	14	15	46	1.2	38	13				
Cc1cc(O)cc(C)c1C[C@H](N)[C@@H](O)C/C=C/[C@H](O)[C@@H](Cc1ccccc1)C(=O)N[C@@H](Cc1ccccc1)C(N)=O	35	22	40	0.17	230	130				
NC(=O)[C@H](Cc1ccccc1)NC(=O)[C@H](Cc1ccccc1)NC(=O)[C@@H]1CCCN1C(=O)[C@@H](N)Cc1ccccc1		10400						31	[…]	0.69
Cc1cc(O)cc(C)c1C[C@H](N)[C@@H](O)C/C=C/[C@H](O)[C@@H](Cc1ccccc1)C(=O)NCCc1ccccc1	40	42	99	0.29	340	140				
Cc1cc(O)cc(C)c1C[C@H](N)[C@@H](O)C/C=C/[C@H](O)[C@@H](Cc1ccccc1)C(=O)N[C@H](CO)Cc1ccccc1	44	69	54	0.16	340	430				
Cc1cc(O)cc(C)c1C[C@H](N)[C@@H](O)C/C=C/[C@H](O)[C@@H](Cc1ccccc1)C(=O)OCCc1ccccc1	79		56	0.24				4.2		
Cc1cc(O)cc(C)c1C[C@H](N)[C@H](O)C/C=C/[C@@H](O)[C@@H](Cc1ccccc1)C(=O)NCCc1ccccc1	27	69	66	0.72	91	96				
Cc1cc(O)cc(C)c1C[C@H](N)[C@@H](O)C/C=C/[C@@H](O)[C@H](Cc1ccccc1)C(=O)N[C@@H](Cc1ccccc1)C(N)=O	32	50	230	1.2	190	41				
Cc1cc(O)cc(C)c1C[C@H](N)[C@@H](O)C/C=C/[C@@H](O)[C@@H](Cc1ccccc1)C(=O)N[C@@H](Cc1ccccc1)C(N)=O	75	21	36	0.42	86	49		7.9		
